The source made the active and inactive calls. The calls are words filed in the database; no cut-off is given here.
Experiments:
Hippocampal neuron [1] = assay: (§1) Neuroprotective activity in mouse hippocampal neurons assessed as Abeta-induced neuronal apoptosis at 30 uM pre-incubated for 4 hrs before Abeta challenge for 72 hrs by TUNEL assay (reference value: 100%); assay type: functional; conditions: Hippocampus
Summary of the method: (§2)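 Aggregated Aβ (20 μM, 72 h) was applied to primary mouse hippocampal neurons with or without compound at 30 μM. Apoptosis was scored by TUNEL as the percentage of positive nuclei among total nuclei, referred to Aβ alone (100%). Medium-only cells were the negative control and DNase the positive control. n = 4, mean ± SEM, two-tailed Student's test.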

Mus musculus = species: Mus musculus; assay: Inhibition of imidazole receptor 2 in mouse hippocampal neurons assessed as reduction in tPA-induced Erk1/2 activation at 30 uM pre-incubated for 4 hrs before tPA stimulation by ELISA; conditions: Hippocampus
Summary of the method: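 Primary mouse hippocampal neurons were stimulated with tPA (20 μg/mL, 1 h) with or without compound at 30 μM. Phospho-Erk1/2 was measured by ELISA with a phospho-specific antibody and normalized to total Erk1/2. Untreated cultures set the lower limit and tPA alone the upper limit.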

Rattus norvegicus [2] = species: Rattus norvegicus; assay: Displacement of [3H]idazoxan from rat cerebral cortex imidazole receptor 2 at 10 uM in presence of 1 uM yohimbine; assay type: tissue-based
Rattus norvegicus [3] = species: Rattus norvegicus; assay: Displacement of [3H]2-BFI from rat imidazole receptor 2 in rat whole brain at 10 uM in presence of 1 uM yohimbine
Hippocampal neuron [4] = assay: Neuroprotective activity against Abeta-induced neuronal apoptosis in mouse hippocampal neurons assessed as reduction in DNA fragmentation at 30 uM pre-incubated for 4 hrs before Abeta challenge for 72 hrs by immunofluorescence microscopy; assay type: functional, tissue-based; conditions: Hippocampus
Summary of the method: (§3)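 Primary mouse hippocampal neurons were exposed to Aβ (20 μM, 72 h) alone or with compound. Double immunofluorescence microscopy was then run for DNA fragmentation (TUNEL, green) and total neuronal nuclei (NeuN, red), with merged images. DNase-treated cells served as positive control.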

[5] = as §1; assay type: functional, Hippocampus, Hippocampal neuron; summary of the method: as §2
[6] = Inhibition of radioligand binding to N-methyl D-aspartate receptor phencyclidine binding site at 10 uM
Summary of the method: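 Radioligand binding panel. Values are average percentages of inhibition of specific binding, measured against potent standard ligands for each target.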

Hippocampal neuron [7] = assay: Neuroprotective activity against Abeta-induced neuronal apoptosis in mouse hippocampal neurons assessed as reduction in total neuronal nuclei level at 30 uM pre-incubated for 4 hrs before Abeta challenge for 72 hrs by immunofluorescence microscopy; assay type: functional, tissue-based; conditions: Hippocampus; summary of the method: as §3

| SMILES | Activity (Hippocampal neuron [1]) | inhibition of tPA-induced Erk1/2 activation (active/inactive call) (Mus musculus) | inhibition [6] [%] | other results |
| --- | --- | --- | --- | --- |
| CN1Cc2ccccc2C2CCc3ccccc3C21 (configuration not stated) | inactive | Active |  |  |
| c1ccc(C2NCCc3sccc32)cc1 (configuration not stated) | Active | Active |  |  |
| CN1CCn2cccc2C1c1ccccc1 (configuration not stated) | Active | Active |  |  |
| c1ccc(-c2ncc3cc(-n4ccnc4)ccc3n2)cc1 |  |  |  | inhibition (Rattus norvegicus [2]): 66%; inhibition (Rattus norvegicus [3]): 92% |
| CC12CC3CC(C)(C1)CC(N)(C3)C2 [MEMANTINE] |  | Active | 92 | Activity (Hippocampal neuron [4]): Active; Activity [5]: 42.3%; Activity (Hippocampal neuron [7]): Active |
| CN1CCCC2(CCCNC2)C1 (configuration not stated) | inactive | Active |  |  |
| C[C@]12N[C@H](Cc3ccccc31)c1ccccc12 |  |  | 98 | inhibition (Mus musculus): Active |
| c1ccc(C2NCCc3ccccc32)cc1 (configuration not stated) | inactive | Active | 69 |  |
| c1csc(C2NCCc3ccccc32)c1 (configuration not stated) | Active | Active |  |  |
